# Screening data (PubChem BioAssay)
# A selection: hits, their analogues and other compounds. The true share with any hit is near 3.1%.
# S100A4 inh HTS: S100A4-myosin IIA interaction inhibition | P26447 | S100A4/TAMRA-MyoIIA peptide fluorescence polarization | inhibition, % at 10.7 µM | 360,000 tested, 0.14% active | AID 652163;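 active = mean inhibition of at least 70% across replicates, with every replicate also reaching that level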
#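 Material: S100A4 monomer (human). Medium: Calcium-containing HEPES buffer, pH 7.2. Probe or stimulus: labelled myosin peptide probe, 5 nM. Compound dosing: one concentration per compound. Timing: polarization read 5 min after assay mix addition, stable 5–60 min. Benchmarks: DMSO as neutral control, TFP as positive control.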
# CFTR F508del cor: CFTR F508del correction in bronchial cells; CFBE cells, YFP halide quenching; stimulated with forskolin plus potentiator P3; % fluorescence drop versus neutral controls; activity (quench increase), % at 7.58 µM; 350,000 tested, 0.36% active; AID 720511;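 active = mean added fluorescence quench of at least 8% versus neutral control, with both replicates also reaching 8%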;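 also: cells transiently co-express mutant CFTR-F508del with the halide-sensitive YFP; corrector assay measuring rescue of mutant channel to the surface after 24 h compound exposure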
# rRNA inh HTS: inhibitors of bacterial rRNA selective over humanized ribosomes. E. coli WT GFP vs humanized-ribosome RFP mutants, fluorescence, 24 h; active compounds read low; DMSO median 0, no signal -100. GFP signal change (wild-type ribosome), % (no concentration beside the values). 350,000 tested, 1.6% active. AID 720706;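 active = significant combined selectivity score with lowered wild-type GFP, culture density cut under 30%, mutant RFP and density less affected; inactive = any of these conditions unmet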
# ERAP1 inh: inhibitors of human ERAP1 aminopeptidase | Q9NZ08 | recombinant ERAP1, Leu-AMC fluorescence, 60 min | inhibition, % at 10.7 µM | 340,000 tested, 0.15% active | AID 652197;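 active = mean replicate inhibition of at least 30%, or all replicates individually reaching that 30% level; inactive = mean below 30% and not every replicate reaching it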;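 also: 0% = neutral control wells and 100% = L-leucinethiol positive control wells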
# Target sequence (Q9NZ08 whole entry, looked up): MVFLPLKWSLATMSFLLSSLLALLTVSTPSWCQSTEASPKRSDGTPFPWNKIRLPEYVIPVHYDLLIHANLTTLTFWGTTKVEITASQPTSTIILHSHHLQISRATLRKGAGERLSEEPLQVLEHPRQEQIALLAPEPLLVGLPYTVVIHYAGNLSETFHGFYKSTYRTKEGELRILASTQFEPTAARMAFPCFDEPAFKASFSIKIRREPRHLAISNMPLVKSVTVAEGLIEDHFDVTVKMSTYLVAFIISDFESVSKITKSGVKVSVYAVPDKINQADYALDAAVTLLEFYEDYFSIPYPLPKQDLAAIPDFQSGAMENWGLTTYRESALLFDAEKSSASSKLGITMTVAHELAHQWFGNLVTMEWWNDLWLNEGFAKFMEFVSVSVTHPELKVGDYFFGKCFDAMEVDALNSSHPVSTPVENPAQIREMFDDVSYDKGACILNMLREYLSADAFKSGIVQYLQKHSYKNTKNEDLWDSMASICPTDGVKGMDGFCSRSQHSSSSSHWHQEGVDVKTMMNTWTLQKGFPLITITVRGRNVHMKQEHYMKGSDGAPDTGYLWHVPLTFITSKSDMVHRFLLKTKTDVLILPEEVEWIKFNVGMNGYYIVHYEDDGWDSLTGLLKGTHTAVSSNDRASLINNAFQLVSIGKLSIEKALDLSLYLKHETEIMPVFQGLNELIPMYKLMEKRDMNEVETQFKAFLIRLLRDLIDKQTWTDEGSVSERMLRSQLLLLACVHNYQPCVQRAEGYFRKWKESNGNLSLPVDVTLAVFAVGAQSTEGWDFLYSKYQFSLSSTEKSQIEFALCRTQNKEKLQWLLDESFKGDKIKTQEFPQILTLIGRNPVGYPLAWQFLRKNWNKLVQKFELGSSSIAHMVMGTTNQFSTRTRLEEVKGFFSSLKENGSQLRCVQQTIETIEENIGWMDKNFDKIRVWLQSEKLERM
# SIRT5 block: sirtuin-5 (human) deacylase inhibition; Q9NXA8; Purified SirT5, succinyl-peptide AMC, trypsin-coupled fluorescence; inhibition, % at 15 µM; 330,000 tested, 1.1% active; in the data active = inhibition above about 15%
# The depositor's hits bear a star; . = no result given.
SMILES,S100A4 inh HTS,CFTR F508del cor,rRNA inh HTS,ERAP1 inh,SIRT5 block
Cc1ccc(C2(c3ccccc3)NC(=O)N(CC(=O)NC3(C#N)CCCC3)C2=O)cc1C (stereo not given),-8,-2,-28*,-4,-5
CCOc1ccc(NC(=S)Nc2cc(OC)c(Cl)cc2OC)cc1,7,.,-7,-4,.
COc1cccc(CN(C)C[C@@H]2OCc3cn(nn3)CCCC(=O)N([C@H](C)CO)C[C@@H]2C)c1,-3,0,1,0,-6
C[C@@H]1CN([C@H](C)CO)C(=O)c2cccc(NS(=O)(=O)c3ccccc3)c2O[C@@H]1CN(C)S(=O)(=O)c1cccs1,-1,0,-1,-3,4
CCOC(=O)c1c(N)sc(N)c1C(=O)OCC,2,.,.,6,-3
CC(C)Oc1ccc(S(=O)(=O)N2CCOCC2)cc1NC(=O)CCCSc1ccccc1,-7,8.4*,-3,0,-2
O=C(C[C@@H]1C[C@H]2c3cc(NC(=O)Cc4ccncc4)ccc3O[C@H]2[C@H](CO)O1)NCCN1CCCCC1,1,0,5,1,-2
CCC(=O)N1CC(=O)N2[C@@H](CO)[C@H](c3ccc(C#CC4CCCCC4)cc3)[C@@H]2C1,9,3,5,-4,1
C[C@H](CO)N1C[C@H](C)[C@@H](CN(C)Cc2ccc(-c3ccccc3)cc2)Oc2ccc(NC(=O)CCN3CCOCC3)cc2CC1=O,14,0,1,3,1
COc1ccc2c3c(n(C)c2c1)[C@H](CO)N(C(=O)c1ccccc1)CC31CCN(C(C)=O)CC1,4,-1,0,-4,1
C[C@@H]1CN([C@H](C)CO)C(=O)Cc2cc(NS(=O)(=O)c3ccc(Cl)cc3)ccc2O[C@H]1CN(C)C(=O)Nc1ccccc1,-31,0,2,2,0
C[C@H](CO)N1C[C@H](C)[C@@H](CN(C)Cc2ccccn2)Oc2cc(-c3cncnc3)ccc2S1(=O)=O,-1,-1,-3,-1,0
CC(C)NC(=O)N(C)C[C@H]1OCCCC[C@@H](C)Oc2ccc(NC(=O)CCC(F)(F)F)cc2C(=O)N([C@@H](C)CO)C[C@@H]1C,-5,3,0,3,1
CCOC(=O)COc1cc(N)c(Cl)cc1Cl,5,3,-2,4,-3
CCCC(=O)NC(c1ccc(C(C)C)cc1)c1ccc2cccnc2c1O (stereo not given),-7,12*,4,-4,0
Cc1ccc(-c2cc(-c3n[nH]c(=S)o3)c3ccccc3n2)cc1,-4,-1,-18*,-3,3
CCc1c(C)nc2ncnn2c1Nc1ccc(C)cc1,0,2,1,-1,0
CC1=NN(C(N)=S)C(=O)C1N=Nc1c(Cl)cc([N+](=O)[O-])cc1Cl (stereo not given),-3,-2,-26*,3,5
O=C(NC(=S)Nc1ccc2ncccc2c1)c1ccccc1,-1,2,-21*,-1,1
C[C@@H]1CN([C@H](C)CO)C(=O)c2cc(NC(=O)CCCCCC(=O)Nc3ccccc3N)ccc2O[C@@H]1CN(C)Cc1ccc(Cl)c(Cl)c1,9,-4,-5,-1,24*
CO[C@@H]1CN(C)C(=O)c2ccc(NS(C)(=O)=O)cc2OC[C@@H](C)N(Cc2ccccc2)C[C@@H]1C,5,0,-3,0,0
COC(=O)[C@]12CCCCC=C1N(Cc1ccccc1)C(=O)[C@H](CC(=O)N1CCCCC1)C2,-2,-2,-26*,.,.
CCc1ccc(/C=C\C(=O)N2CCCC2)cc1,0,.,-19*,-4,3
CN(C)CC(=O)N[C@H]1CC[C@@H](CC(=O)NCc2ccc(Cl)cc2)O[C@@H]1CO,82*,-2,0,3,6
CN1c2ccc(-c3ccccc3)cc2[C@H]2[C@H](CCN2S(=O)(=O)c2ccccc2F)[C@H]1CO,-8,1,0,1,5
SMILES,S100A4 inh HTS,CFTR F508del cor,rRNA inh HTS,ERAP1 inh,SIRT5 block
CN(C)c1cccc2c1c(NC(=O)Nc1ccc(F)cc1F)nn2C,-1,0,11,2,-3
COc1ccc2c3c([nH]c2c1)[C@H](CO)N(C)CC31CCN(C(=O)c2ccccn2)CC1,2,-1,7,2,.
COC(=O)C1=C(C)N(Cc2ccccc2C(F)(F)F)C(=NCc2ccc(C(F)(F)F)cc2)NC1c1ccc(Cl)cc1 (stereo not given),-20,5,0,0,0
Cc1ccc(-c2ccc([C@@H]3[C@@H](CO)N4CCCCN(C(=O)Nc5cccc(F)c5)C[C@@H]34)cc2)cc1,-11,2,-4,-1,18*
C[C@H]1CN([C@@H](C)CO)S(=O)(=O)c2ccc(-c3ccc(C#N)cc3)cc2O[C@@H]1CN(C)Cc1ccccn1,5,12*,-20,.,3
COc1cc(/C=C/C(=O)O)cc(S(=O)(=O)Nc2cccc(S(=O)(=O)N3CCOCC3)c2)c1OC,1,-1,6,.,22*
C[C@@H]1CN([C@@H](C)CO)C(=O)c2c(c3ccccc3n2C)-c2ccccc2CO[C@H]1CN(C)S(=O)(=O)c1ccc([N+](=O)[O-])cc1,6,-1,0,3,-9
O=C(NCC1CC1)[C@H]1[C@H](CO)[C@H]2Cn3c(ccc(-c4ccccc4F)c3=O)[C@@H]1N2Cc1ccncc1,-6,-1,-1,0,-4
COc1ccccc1/C=C/C1=NC(=C\C=C/c2ccccc2)/C(=O)O1,3,3,-17,5,21*
Cc1ccccc1NC(=O)c1ccc(C)c(S(=O)(=O)NCc2cccnc2)c1,-1,-1,7,2,-3
O=C(c1[nH]ncc1-c1cccc(Br)c1)C1CO1 (stereo not given),-2,11*,-9,0,1
C[C@H](CO)N1C[C@H](C)[C@H](CN(C)C(=O)c2ccncc2)OCCCC[C@H](C)Oc2ccc(NS(=O)(=O)c3cn(C)cn3)cc2C1=O,4,2,1,-2,-1
Cc1cccc(S(=O)(=O)N(C)C[C@@H]2OCc3ccccc3-c3c(n(C)c4ccccc34)C(=O)N([C@H](C)CO)C[C@H]2C)c1,.,.,0,.,.
C[C@H]1CN([C@@H](C)CO)C(=O)c2cc(C3=CCCCC3)cnc2O[C@@H]1CN(C)C(=O)CN1CCOCC1,-5,0,-1,0,1
N#Cc1ccc(OCC(=O)N2CCN(S(=O)(=O)c3ccc(Cl)s3)CC2)cc1,-10,4,-20*,-2,-3
CC(=O)N1CCCCN2[C@@H](CO)[C@@H](c3ccc(Br)cc3)[C@@H]2C1,-1,3,7,-1,-8
COc1ccccc1NS(=O)(=O)c1cc(-c2cnc(C3CC3)o2)ccc1C,1,8.3*,-29,-3,-1
Cc1cc(C2C(=O)c3ccccc3C2=O)c(C)c(C)c1C,-3,3,-11,3,19*
O=C(C1CC1)N1CCN(c2ccc([N+](=O)[O-])cc2-n2cccc2)CC1,4,1,-30*,8,8
CC(CCc1ccccc1)NC(=O)CN(C)Cc1ccc(F)cc1 (stereo not given),-3,-4,-4,15,1
O=C(N/N=C/c1cccc(O)c1)c1ccc2c(c1)OCCO2,4,-1,-21*,2,2
